Results reported in ChEMBL document CHEMBL2093137, “WHO-TDR NTD Screening”.
In brackets after ≈: the same amount, converted by molar mass.

Experiments:
Plasmodium falciparum K1 = test: WHO-TDR: Malaria; format: functional, organism-based, Homo sapiens; settings: Erythrocyte
Method in brief: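 Whole-organism screen of a 10,000-compound diverse library from Life Chemicals, filtered for drug-likeness and reactive groups, against intra-erythrocytic Plasmodium falciparum K1 strain in human red blood cells. The assay followed previously published standard procedures, with a reference drug as positive control. Antiplasmodial potency is reported as IC50.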

[1] = system: Trypanosoma brucei brucei; test: WHO-TDR: Human African Trypanosomiasis (HAT); format: functional, organism-based; settings: Squib-427
Method in brief: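 Whole-organism screen of a 10,000-compound diverse library from Life Chemicals, filtered for drug-likeness and reactive groups, against bloodstream forms of Trypanosoma brucei Squib 427 strain. The assay followed previously published standard procedures, with reference drugs as positive controls. Antiparasitic potency is reported as IC50.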

Schistosoma mansoni = test: WHO-TDR: Schistosomiasis; format: functional; design: concentration or dose not given beside the values
Method in brief: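 Whole-organism screen of a 10,000-compound diverse library from Life Chemicals, filtered for drug-likeness and reactive groups, against larval and/or adult worms of Schistosoma mansoni Puerto Rican strain. The assay followed previously published standard procedures, with a reference drug as positive control. Activity is reported as percent inhibition and as IC50.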

Leishmania infantum = test: WHO-TDR: Leishmaniasis; format: functional, organism-based, Mus musculus; settings: Macrophage
Method in brief: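 Whole-organism screen of a 10,000-compound diverse library from Life Chemicals, filtered for drug-likeness and reactive groups, against intracellular amastigotes of Leishmania infantum MHOM/MA(BE)/67 in murine peritoneal macrophage host cells. The assay followed previously published standard procedures, with a reference drug as positive control. Antiparasitic potency is reported as IC50.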

Brugia malayi = test: WHO-TDR: Lymphatic Filariasis; format: functional; design: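 tested at 10 µM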
Method in brief: (§1)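 Whole-organism screen of a 10,000-compound diverse library from Life Chemicals, filtered for drug-likeness and reactive groups, against Brugia malayi microfilariae. The assay followed previously published standard procedures, with reference drugs as positive controls. Activity is reported as percent inhibition and as IC50.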

[2] = WHO-TDR: Cytotoxicity; format: toxicity, cell-based; settings: human, MRC5 cells
Onchocerca ochengi = test: WHO-TDR: Onchocerciasis; format: functional; design: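 at 12.5 µM on microfilariae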
Method in brief: as §1, with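 “microfilariae of Onchocerca ochengi or Onchocerca lienalis, used as animal-pathogen stand-ins for the human parasite.” for “Brugia malayi microfilariae.”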

Trypanosoma cruzi = test: WHO-TDR: Chagas disease; format: functional, organism-based, Homo sapiens; settings: MRC5
Method in brief: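 Following previously published standard procedures, with a reference drug as positive control, a whole-organism assay was run on Trypanosoma cruzi Tulahuen CL2 beta-galactosidase strain amastigotes inside MRC-5SV2 human lung fibroblast host cells. The 10,000 compounds tested formed a diverse Life Chemicals library filtered for drug-likeness and reactive groups. Results are expressed as IC50 for antiparasitic potency.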

O=S(=O)(NCCNc1ccc(Nc2ccncc2)nn1)c1cc(Cl)ccc1Cl
IC50 (Plasmodium falciparum K1): 9.79 µg/mL (≈ 22.3 µM)
IC50 [1]: > 13.2 µg/mL
% Inhibition (Schistosoma mansoni): 0%
IC50 (Leishmania infantum): > 13.2 µg/mL
% Inhibition (Brugia malayi): 0%
IC50 [2]: > 13.2 µg/mL
% Inhibition (Onchocerca ochengi): 100%
IC50 (Trypanosoma cruzi): > 13.2 µg/mL

CC(=O)N1CCc2ccc(NC(=O)c3ccc(F)c(F)c3)cc21
IC50 (Plasmodium falciparum K1): > 9.49 µg/mL
IC50 [1]: > 9.49 µg/mL
% Inhibition (Schistosoma mansoni): 8.3%
IC50 (Leishmania infantum): 0.307 µg/mL (≈ 0.971 µM)
% Inhibition (Brugia malayi): 0%
IC50 [2]: > 9.49 µg/mL
% Inhibition (Onchocerca ochengi): 75%
IC50 (Trypanosoma cruzi): 2.93 µg/mL (≈ 9.25 µM)

NC(=O)c1ccc(NC(=O)CCCn2nc(-c3ccc(Cl)cc3)ccc2=O)cc1
IC50 (Plasmodium falciparum K1): > 12.3 µg/mL
IC50 [1]: > 12.3 µg/mL
% Inhibition (Schistosoma mansoni): 16.7%
IC50 (Leishmania infantum): > 12.3 µg/mL
% Inhibition (Brugia malayi): 0%
IC50 [2]: > 12.3 µg/mL
% Inhibition (Onchocerca ochengi): 100%
IC50 (Trypanosoma cruzi): > 12.3 µg/mL

NC(=O)CSc1nc(-c2ccccc2)c(NC(=O)c2cc3ccccc3o2)s1
IC50 (Plasmodium falciparum K1): > 12.3 µg/mL
IC50 [1]: > 12.3 µg/mL
% Inhibition (Schistosoma mansoni): 25%
IC50 (Leishmania infantum): > 12.3 µg/mL
% Inhibition (Brugia malayi): 33.33%
IC50 [2]: > 12.3 µg/mL
% Inhibition (Onchocerca ochengi): 100%
IC50 (Trypanosoma cruzi): > 12.3 µg/mL

CCn1nc(C(=O)Nc2nnc(CCSc3ccccc3)o2)cc1C
IC50 (Plasmodium falciparum K1): > 10.7 µg/mL
IC50 [1]: > 10.7 µg/mL
% Inhibition (Schistosoma mansoni): 0%
IC50 (Leishmania infantum): > 10.7 µg/mL
% Inhibition (Brugia malayi): 0%
IC50 [2]: > 10.7 µg/mL
% Inhibition (Onchocerca ochengi): 100%
IC50 (Trypanosoma cruzi): > 10.7 µg/mL

Cc1cc(C)cc(NC(=O)NCCNc2ccc(Nc3ccccn3)nn2)c1
IC50 (Plasmodium falciparum K1): > 11.3 µg/mL
IC50 [1]: > 11.3 µg/mL
% Inhibition (Schistosoma mansoni): 0%
IC50 (Leishmania infantum): 0.367 µg/mL (≈ 0.972 µM)
% Inhibition (Brugia malayi): 0%
IC50 [2]: > 11.3 µg/mL
% Inhibition (Onchocerca ochengi): 100%
IC50 (Trypanosoma cruzi): > 11.3 µg/mL

O=C(Nc1ccc2c(c1)N(C(=O)C1CCCO1)CC2)c1ccco1 (stereo not drawn)
IC50 (Plasmodium falciparum K1): > 9.79 µg/mL
IC50 [1]: > 9.79 µg/mL
% Inhibition (Schistosoma mansoni): 0%
IC50 (Leishmania infantum): 0.317 µg/mL (≈ 0.971 µM)
% Inhibition (Brugia malayi): 0%
IC50 [2]: > 9.79 µg/mL
% Inhibition (Onchocerca ochengi): 0%
IC50 (Trypanosoma cruzi): > 9.79 µg/mL

COc1cccc(C2C(S(=O)(=O)c3ccc(C)cc3)=C(O)C(=O)N2c2ccc(C)cc2)c1 (stereo not drawn)
IC50 (Plasmodium falciparum K1): > 13.5 µg/mL
IC50 [1]: > 13.5 µg/mL
% Inhibition (Schistosoma mansoni): 0%
IC50 (Leishmania infantum): > 13.5 µg/mL
% Inhibition (Brugia malayi): 20%
IC50 [2]: > 13.5 µg/mL
% Inhibition (Onchocerca ochengi): 100%
IC50 (Trypanosoma cruzi): > 13.5 µg/mL

CCOC(=O)c1ccccc1NC(=O)CSc1ncc(CO)n1Cc1ccc(OC)cc1
IC50 (Plasmodium falciparum K1): > 13.7 µg/mL
IC50 [1]: > 13.7 µg/mL
% Inhibition (Schistosoma mansoni): 0%
IC50 (Leishmania infantum): > 13.7 µg/mL
% Inhibition (Brugia malayi): 25%
IC50 [2]: > 13.7 µg/mL
% Inhibition (Onchocerca ochengi): 100%
IC50 (Trypanosoma cruzi): > 13.7 µg/mL

O=c1ccc(-c2ccncc2)nn1CCCNS(=O)(=O)c1ccc2c(c1)CCCC2
IC50 (Plasmodium falciparum K1): > 12.7 µg/mL
IC50 [1]: > 12.7 µg/mL
% Inhibition (Schistosoma mansoni): 0%
IC50 (Leishmania infantum): > 12.7 µg/mL
% Inhibition (Brugia malayi): 0%
IC50 [2]: > 12.7 µg/mL
% Inhibition (Onchocerca ochengi): 100%
IC50 (Trypanosoma cruzi): 4.77 µg/mL (≈ 11.2 µM)

COc1ccc(S(=O)(=O)N2CCN(c3ccc(Nc4ccccn4)nn3)CC2)cc1
IC50 (Plasmodium falciparum K1): > 12.8 µg/mL
IC50 [1]: > 12.8 µg/mL
% Inhibition (Schistosoma mansoni): 16.7%
IC50 (Leishmania infantum): 0.414 µg/mL (≈ 0.971 µM)
% Inhibition (Brugia malayi): 0%
IC50 [2]: > 12.8 µg/mL
% Inhibition (Onchocerca ochengi): 0%
IC50 (Trypanosoma cruzi): > 12.8 µg/mL

O=S(=O)(NCC(c1cccs1)N1CCOCC1)c1ccc(Cl)cc1 (stereo not drawn)
IC50 (Plasmodium falciparum K1): > 11.6 µg/mL
IC50 [1]: > 11.6 µg/mL
% Inhibition (Schistosoma mansoni): 0%
IC50 (Leishmania infantum): > 11.6 µg/mL
% Inhibition (Brugia malayi): 0%
IC50 [2]: > 11.6 µg/mL
% Inhibition (Onchocerca ochengi): 100%
IC50 (Trypanosoma cruzi): > 11.6 µg/mL

Cc1ccc(C)c2sc(N(CCCn3ccnc3)C(=O)c3ccco3)nc12
IC50 (Plasmodium falciparum K1): 0.45 µg/mL (≈ 1.18 µM)
IC50 [1]: 3.86 µg/mL (≈ 10.2 µM)
% Inhibition (Schistosoma mansoni): 0%
IC50 (Leishmania infantum): > 12.5 µg/mL
% Inhibition (Brugia malayi): 0%
IC50 [2]: 3.53 µg/mL (≈ 9.28 µM)
% Inhibition (Onchocerca ochengi): 100%
IC50 (Trypanosoma cruzi): 1.49 µg/mL (≈ 3.92 µM)

Cn1nccc1C(=O)Nc1sc(-c2ccccc2)cc1C(N)=O
IC50 (Plasmodium falciparum K1): > 9.79 µg/mL
IC50 [1]: 3.17 µg/mL (≈ 9.71 µM)
% Inhibition (Schistosoma mansoni): 100%
IC50 (Leishmania infantum): 3.17 µg/mL (≈ 9.71 µM)
% Inhibition (Brugia malayi): 0%
IC50 [2]: 8.31 µg/mL (≈ 25.4 µM)
% Inhibition (Onchocerca ochengi): 0%
IC50 (Trypanosoma cruzi): 6.26 µg/mL (≈ 19.2 µM)

Cc1noc(C)c1CCc1nc(-c2ccc(Cl)cc2)no1
IC50 (Plasmodium falciparum K1): 4.72 µg/mL (≈ 15.5 µM)
IC50 [1]: > 9.11 µg/mL
% Inhibition (Schistosoma mansoni): 0%
IC50 (Leishmania infantum): > 9.11 µg/mL
% Inhibition (Brugia malayi): 0%
IC50 [2]: 3.27 µg/mL (≈ 10.8 µM)
% Inhibition (Onchocerca ochengi): 100%
IC50 (Trypanosoma cruzi): 2.88 µg/mL (≈ 9.49 µM)

COc1ccc(CCC(=O)NCCc2ccc(N3CCCC3)cc2)cc1
IC50 (Plasmodium falciparum K1): > 10.6 µg/mL
IC50 [1]: > 10.6 µg/mL
% Inhibition (Schistosoma mansoni): 0%
IC50 (Leishmania infantum): 0.342 µg/mL (≈ 0.97 µM)
% Inhibition (Brugia malayi): 0%
IC50 [2]: > 10.6 µg/mL
% Inhibition (Onchocerca ochengi): 0%
IC50 (Trypanosoma cruzi): > 10.6 µg/mL
